This note sets out measurements from ChEMBL document CHEMBL3091364, “Benzyloxybenzylammonium chlorides: Simple amine salts that display anticonvulsant activity” (Bioorg Med Chem, 2013).

The inhibition is the drop in the measured response relative to a control, in per cent. For orientation: ED50 means the dose at which the effect has come halfway, by size or by number of responders. The TD50 is the dose at which the toxic effect under study appears in half of the subjects.

The source made the active and inactive calls. The rule behind the calls is not given here.

Series [1] deals with T1, Alpha-1D adrenergic receptor (Homo sapiens) (UniProt P25100).
T1 sequence (whole entry): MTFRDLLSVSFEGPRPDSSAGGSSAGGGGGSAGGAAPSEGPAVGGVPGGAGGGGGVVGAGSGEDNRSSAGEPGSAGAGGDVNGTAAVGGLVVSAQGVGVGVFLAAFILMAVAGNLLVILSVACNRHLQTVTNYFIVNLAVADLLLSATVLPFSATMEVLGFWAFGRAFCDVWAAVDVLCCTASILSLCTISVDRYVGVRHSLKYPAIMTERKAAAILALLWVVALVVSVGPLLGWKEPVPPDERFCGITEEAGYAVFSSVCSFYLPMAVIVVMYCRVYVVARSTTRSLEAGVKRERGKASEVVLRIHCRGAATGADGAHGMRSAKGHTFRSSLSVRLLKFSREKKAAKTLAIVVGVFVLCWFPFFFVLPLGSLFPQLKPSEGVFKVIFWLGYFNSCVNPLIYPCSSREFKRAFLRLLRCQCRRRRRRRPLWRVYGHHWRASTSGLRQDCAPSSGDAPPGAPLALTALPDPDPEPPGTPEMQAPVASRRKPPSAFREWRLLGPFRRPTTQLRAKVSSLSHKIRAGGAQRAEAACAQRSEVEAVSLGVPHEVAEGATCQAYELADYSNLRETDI
Put plainly: Inhibition of adrenergic alpha-1D receptor (unknown origin) at 10 uM relative to control.

Series [2] deals with Mus musculus. Put plainly: Anticonvulsant activity in albino CF-1 mouse assessed as protection against maximal electroshock-induced seizures at 100 mg/kg, ip. More on the design: dose 100 mg/kg. The format is functional, organism-based. The procedure, abridged:
(§1)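 Screened under the NINDS ASP in male albino Carworth Farms No. 1 mice (ip) or male albino Sprague-Dawley rats (ip or po), using MES, 6 Hz (32 mA) and subcutaneous pentylenetetrazol seizure tests. Initial qualitative tests used preset doses (e.g., 30, 50, 100 mg/kg). ED50 values with 95% confidence intervals came from dose–response data collected at the time of peak effect.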
A general note: The maximal electroshock test induces tonic seizures with an electrical stimulus.

Series [3] concerns Rattus norvegicus. Put plainly: Anticonvulsant activity in ip dosed albino Sprague-Dawley rat assessed as protection against maximal electroshock-induced seizures measured at 0.25 to 4 hrs. The format is functional. The procedure, abridged:
as §1

In series [4] the test system is Mus musculus. Put plainly: Anticonvulsant activity in ip dosed albino CF-1 mouse assessed as protection against maximal electroshock-induced seizures measured at 0.25 to 0.5 hrs. Type of series: functional. The conditions noted are these: albino CF-1, ip. Put shortly:
as §1

Series [5] has as its target T2, 5-hydroxytryptamine receptor 3A (Homo sapiens) (UniProt P46098).
T2 sequence (whole entry): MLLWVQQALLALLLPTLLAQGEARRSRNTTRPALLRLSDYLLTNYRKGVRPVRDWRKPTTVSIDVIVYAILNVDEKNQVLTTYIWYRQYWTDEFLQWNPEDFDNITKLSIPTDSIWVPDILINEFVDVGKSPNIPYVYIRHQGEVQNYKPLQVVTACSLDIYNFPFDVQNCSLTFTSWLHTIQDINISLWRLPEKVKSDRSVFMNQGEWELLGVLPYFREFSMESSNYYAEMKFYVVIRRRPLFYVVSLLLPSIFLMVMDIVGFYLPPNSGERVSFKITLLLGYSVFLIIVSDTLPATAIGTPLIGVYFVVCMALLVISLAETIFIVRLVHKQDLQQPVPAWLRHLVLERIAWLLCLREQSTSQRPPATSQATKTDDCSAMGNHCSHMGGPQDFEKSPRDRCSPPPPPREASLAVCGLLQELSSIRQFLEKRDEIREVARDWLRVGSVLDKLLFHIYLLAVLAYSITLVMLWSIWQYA
Put plainly: Inhibition of 5-HT3 receptor (unknown origin) at 10 uM relative to control.

Series [6] relates to Mus musculus. Description: Anticonvulsant activity in corneally kindled mouse assessed as protection against seizure at 78 mg/kg, ip. Type of series: functional, organism-based. Details: dose 78 mg/kg. Put shortly:
(§2)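 Corneally kindled mouse seizure model with ip dosing. Protection was scored in 4 animals, and the average seizure score was recorded.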

A short description of series [7]: Toxicity in ip dosed albino CF-1 mouse assessed as neurological impairment measured at 0.25 hrs by rotorod test. The format is organism-based. The conditions noted are these: in vivo. Put shortly:
(§3)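 Male albino Carworth Farms No. 1 mice dosed intraperitoneally under the NINDS Anticonvulsant Screening Program; neurological impairment scored by rotorod test. Qualitative screens used preset doses (e.g., 30, 100 mg/kg); where activity was sufficient, dose–response curves were run at time of peak effect to give TD50 in mg/kg with 95% confidence intervals.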
(In general: In the rotarod test animals must keep their balance on a rotating rod.)

In series [8] the test system is Mus musculus. Description: Anticonvulsant activity in ip dosed albino CF-1 mouse assessed as protection against subcutaneous metrazol-induced seizure measured at 0.25 hrs. The format is functional. The conditions noted are these: albino CF-1, 0.25 h. Put shortly: as §1
For series [9], the target named is 5-hydroxytryptamine receptor 1E (Homo sapiens) (UniProt P28566). Put plainly: Inhibition of 5-HT1E receptor (unknown origin) at 10 uM relative to control.
Series [10] concerns the target 5-hydroxytryptamine receptor 1B (Homo sapiens) (UniProt P28222). Put plainly: Inhibition of 5-HT1B receptor (unknown origin) at 10 uM relative to control.
The species entered for series [11] is Rattus norvegicus. Put plainly: Inhibition of Na+ channel in rat embryonic cortical neurons assessed as hyperpolarizing shift of current at 10 uM by whole-cell voltage clamp assay.
The species entered for series [12] is Rattus norvegicus. Description: Induction of voltage-dependent Na+ channel activation in rat embryonic cortical neurons at 10 uM by whole-cell voltage clamp assay (reference value: - 39 +/- 7.8 mV).
For series [13], the species on record is Rattus norvegicus. Put plainly: Induction of voltage-dependent Na+ channel fast inactivation in rat embryonic cortical neurons at 10 uM by whole-cell voltage clamp assay (reference value: - 51.1 +/- 1.4 mV).
Series [14] can be described thus: Cytotoxicity against rat embryonic cortical neurons assessed as loss of membrane integrity at 20 uM. The conditions noted are these: cortical neurone.
The subject of series [15] is Mus musculus. Description: Anticonvulsant activity in corneally kindled mouse assessed as protection against seizure at 20 mg/kg, ip. Type of series: functional, organism-based. Details: dose 20 mg/kg. Put shortly:
as §2

Series [16] can be described thus: Toxicity in ip dosed albino Sprague-Dawley rat assessed as behavioral changes measured at 0.5 hrs. Type of series: organism-based. The conditions noted are these: in vivo. Put shortly:
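Male albino Sprague-Dawley rats given compound intraperitoneally or orally (NINDS ASP); neurological impairment judged from behavioral toxicity effects. Preset screening doses (e.g., 30 mg/kg); for adequately active compounds, TD50 (mg/kg, 95% confidence intervals) derived from dose–effect data at time of peak effect.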

Series [17] concerns Rattus norvegicus. Description: Anticonvulsant activity in ip dosed albino Sprague-Dawley rat assessed as protection against maximal electroshock-induced seizures measured at 0.5 hrs. Type of series: functional. The procedure, abridged:
as §1

Series [18] concerns Rattus norvegicus. Put plainly: Anticonvulsant activity in ip dosed albino Sprague-Dawley rat assessed as protection against maximal electroshock-induced seizures measured at 0.25 to 0.5 hrs. The format is functional. Put shortly: as §1
Series [19] concerns Mus musculus. Put plainly: Anticonvulsant activity in ip dosed albino CF-1 mouse assessed as protection against subcutaneous metrazol-induced seizure measured at 0.5 hrs. As to conditions: albino CF-1, 0.5 h. Type of series: functional. The procedure, abridged: as §1
Series [20] relates to Mus musculus. Description: Anticonvulsant activity in ip dosed albino CF-1 mouse assessed as protection against 6 Hz psychomotor seizure measured at 1 hr. The format is functional. The conditions noted are these: albino CF-1, ip. The procedure, abridged: as §1
Series [21] deals with Mus musculus. Description: Anticonvulsant activity in ip dosed albino CF-1 mouse assessed as protection against maximal electroshock-induced seizures measured at 0.5 hrs. The format is functional. The conditions noted are these: albino CF-1, ip. Put shortly: as §1
A short description of series [22]: Toxicity in ip dosed albino CF-1 mouse assessed as neurological impairment measured at 0.5 to 2 hrs by rotorod test. Type of series: organism-based. The conditions noted are these: in vivo. Put shortly: as §3
Series [23] relates to Mus musculus. Put plainly: Anticonvulsant activity in ip dosed albino CF-1 mouse assessed as protection against 6 Hz psychomotor seizure measured at 0.5 hrs. Type of series: functional. The conditions noted are these: albino CF-1, ip. Put shortly: as §1
The subject of series [24] is Mus musculus. Description: Anticonvulsant activity in ip dosed albino CF-1 mouse assessed as protection against maximal electroshock-induced seizures measured at 0.5 to 2 hrs. The format is functional. As to conditions: albino CF-1, ip. Put shortly:
as §1

Chain of 5-hydroxytryptamine receptor 1E (Homo sapiens) (P28566 whole entry): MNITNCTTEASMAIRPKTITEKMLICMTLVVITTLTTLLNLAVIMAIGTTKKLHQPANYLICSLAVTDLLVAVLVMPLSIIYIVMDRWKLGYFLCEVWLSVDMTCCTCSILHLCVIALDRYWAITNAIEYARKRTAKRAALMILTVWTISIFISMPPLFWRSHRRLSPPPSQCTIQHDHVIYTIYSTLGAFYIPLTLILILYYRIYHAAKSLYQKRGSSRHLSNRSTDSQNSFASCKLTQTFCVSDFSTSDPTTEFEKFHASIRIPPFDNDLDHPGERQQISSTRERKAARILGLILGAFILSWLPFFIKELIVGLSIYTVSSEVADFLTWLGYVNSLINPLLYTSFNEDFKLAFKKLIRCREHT
Chain of 5-hydroxytryptamine receptor 1B (Homo sapiens) (P28222 whole entry): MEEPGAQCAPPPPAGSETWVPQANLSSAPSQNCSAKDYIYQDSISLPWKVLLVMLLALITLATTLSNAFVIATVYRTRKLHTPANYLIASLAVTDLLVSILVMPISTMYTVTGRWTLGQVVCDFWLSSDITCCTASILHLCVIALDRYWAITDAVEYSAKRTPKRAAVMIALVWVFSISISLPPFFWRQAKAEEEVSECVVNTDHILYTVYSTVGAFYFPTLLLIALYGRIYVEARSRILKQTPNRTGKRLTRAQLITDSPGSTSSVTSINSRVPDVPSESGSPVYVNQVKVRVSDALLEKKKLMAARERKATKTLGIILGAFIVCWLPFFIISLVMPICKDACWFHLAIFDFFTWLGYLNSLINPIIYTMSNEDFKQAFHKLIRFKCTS

As to `Cl.NCc1ccc(OCc2cccc(F)c2)cc1`, in [1], the inhibition was -9.1%. Further, in series [2], the result was Active. Moreover, the ED50 is over 30 mg/kg in [3] and under 100 mg/kg in series [4].

Take `Cl.NCc1ccc(OCc2cccc(Cl)c2)cc1`: the inhibition in series [1] is -1.9%; in series [5], 13.7%. For the same compound, in series [6], the outcome was Active. In series [7], the TD50 at 0.25 h was 160 mg/kg. The ED50 in series [8] is over 180 mg/kg.

In the case of `Cl.NCc1ccc(OCc2ccccc2OC(F)(F)F)cc1`, the inhibition is 6.5% in [1], 10.4% in series [5], -5.2% in series [9] and -8.8% in [10]. Further, the Activity is 15.3 mV in series [11] and “Toxic” in series [14]. In addition, the results for the V1/2 in series [12] and in [13] were -35.3 mV and -66.4 mV, respectively. Besides, the result in series [15] was Active. Further, in [16], the TD50 at 0.5 h was 81 mg/kg. Besides, the values for the ED50 in series [17] and in [8] were 18 mg/kg and over 80 mg/kg, respectively. Besides, the TD50 at 0.25 h in series [7] came to 64 mg/kg.

Consider `Cl.NCc1ccc(OCc2ccc(F)cc2)cc1`, for which the inhibition in series [1] is 0.2%; in series [5], -4.2%; in series [10] it was -2.5%.

Turning to `Cl.NCc1ccc(OCc2cccc(OC(F)(F)F)c2)cc1`, the ED50 in series [18] is under 30 mg/kg; in series [19], over 170 mg/kg; in series [20], 50 mg/kg; in series [21], 28 mg/kg. For the same compound, the TD50 at 0.25 h in series [7] was determined as 92 mg/kg.

As for `Cl.NCc1ccc(OCc2ccccc2)cc1`, the ED50 in series [3] is over 30 mg/kg; in series [23], 30 mg/kg; in [24] it was over 100 mg/kg. In series [22], the TD50 turned out to be 100 mg/kg.

Turning to `Cl.NCc1ccc(OCc2ccccc2F)cc1`, the figures for the inhibition in series [9] and in series [10] were -6.6% and -7.7%, respectively. The ED50 in series [3] is over 30 mg/kg; in [23], 30 mg/kg; in [21] it was 30 mg/kg. Besides, the TD50 in [22] came to 100 mg/kg.

`Cl.NCc1ccc(OCc2ccc(Cl)cc2)cc1`: the inhibition is -6.6% in series [1], 23.1% in series [5], 2.7% in series [9] and -6.7% in series [10]. The ED50 in series [3] was over 30 mg/kg.

In the case of `Cl.NCc1ccc(OCc2ccc(OC(F)(F)F)cc2)cc1`, the inhibition in series [9] was -6.9%. For the same compound, the ED50 in series [21] is under 100 mg/kg.
